# Source: PubChem BioAssay AID602394 (Broad Institute, 2012)
# Several values for one entry are separate records, joined by “and”; a condition that tells them apart may be missing. Equal values may be shown once. Activity calls are given as the source filed them.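 The calls were made as follows: active = falling signal, meaning toxicity, with AC50 at or below twice the top valid dose for that sample; inconclusive = flat curve showing 30 to 70% toxicity, or poor fit; inactive = the rest.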
# Tested on: not listed separately
# Test: mammalian cell viability loss – dry powder, set 2, plate reader, cytotoxicity control for antifungal single agent project, dose response (AID 602394)
# Settings: NIH 3T3 fibroblast viability, Alamar Blue fluorescence, 48 h; at 2.6 µM (top of the series)
# Procedure, shortened: (§1)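 Test system – NIH 3T3 mouse fibroblast cells · Measured by – Alamar Blue fluorescence at 1:200 final, Ex 544 nm, Em 590 nm · Control set – geldanamycin at 10 µM as inhibition control · Schedule – 48 h treatment at 37 °C, 2–3 h Alamar Blue · Compound dosing – dose series topping at 26 µM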
row,Structure (SMILES),"activity change, negative = toxicity"
1,CC1/C=C/C=C\C=C\C=C\C=C\C=C\C=C\C(O[C@H]2OC(C)C(O)C(N)C2O)CC2OC(O)(CC(O)CC(O)C(O)CCC(O)CC(O)CC(=O)OC(C)C(C)C1O)CC(O)C2C(=O)O (stereo partly drawn),-14.9% (inactive)

# Same assay, conditions: NIH 3T3 fibroblast viability, Alamar Blue fluorescence, 48 h; at 26 µM (top of the series)
row,Structure (SMILES),"activity change, negative = toxicity"
1,CCOC(=O)N1C(=O)C2(CCCCC2)NC1=S,4.41% (inactive)
2,Cc1ccc(N2C(=O)C3(CCCCC3)NC2=S)cc1,-13% (inactive)
3,CCOC(=O)N1C(=O)C2(CCCCC2)N(C(C)C)C1=S,-8.87% (inactive)
4,CCOC(=O)N1C(=O)C2(CCCCC2)N(c2ccccc2C)C1=S,-14% (inactive)
5,CCOC(=O)N1C(=O)C2(CCCC2)N(c2ccc(C)cc2)C1=S,8.13% (inactive)
6,CC(C)N1C(=S)NC(=O)C12CCCCC2,47.5% (inactive)
7,CCOC(=O)N1C(=O)C2(CCOCC2)N(c2ccc(C)cc2)C1=S,8.99% (inactive)
8,CCOC(=O)N1C(=O)C2(CCCCC2)N(c2ccc(C#N)cc2)C1=S,10.9% (inactive)
9,O=C1NC(=S)N(c2ccc(F)cc2)C12CCCCC2,10.6% (inactive)
10,CCOC(=O)N1C(=O)C(C)(C)N(c2ccc(C)cc2)C1=S,14.6% (inactive)
11,Cc1ccc(N2C(=S)N(C)C(=O)C23CCCCC3)cc1,-4.95% (inactive) and -14.4% (inactive)
12,Cc1ccc(N2C(=O)NC(=O)C23CCCCC3)cc1,-10.2% (inactive)
13,CCOC(=O)N1C(=O)C2(CCC2)N(c2ccc(C)cc2)C1=S,-6.41% (inactive)
14,Cc1ccc(N2C(=S)NC(=O)C23CCOCC3)cc1,29.4% (inactive)
15,Cc1ccc(N2C(=S)N(C(=O)Oc3ccccc3)C(=O)C23CCCCC3)cc1,0.942% (inactive)
16,Cc1ccc(N2C(=S)NC(=O)C2(C)C)cc1,-5% (inactive)
17,CCOC(=O)N1C(=O)C2(CCCCC2)N(c2ccc(F)cc2)C1=S,-18.1% (inactive)

row,Structure (SMILES),"activity change, negative = toxicity"
1,Cc1ccc(N2C(=O)N(C)C(=O)C23CCCCC3)cc1,-27.1% (inactive)
2,CCOC(=O)N1C(=O)C2(CCCCC2)N(Cc2ccccc2)C1=S,-2.91% (inactive)
3,CCOC(=O)N1C(=O)C2(CCCCC2)N(c2ccccc2)C1=S,17.3% (inactive)
4,Cc1ccc(N2CC(=O)NC2=O)cc1,22.5% (inactive)
5,CCOC(=O)N1C(=S)NC(=O)C12CCCCC2,2.71% (inactive)
6,CCCc1ccc(N2C(=S)N(C(=O)OCC)C(=O)C23CCCCC3)cc1,-15.8% (inactive)
7,Cc1ccc(N2C(=S)NC(=O)C23CCCCC3)cc1,12.5% (inactive)
8,O=C1NC(=S)NC12CCCCC2,3.57% (inactive)
9,Cc1ccc(N2C(=S)N(S(C)(=O)=O)C(=O)C23CCCCC3)cc1,-8.26% (inactive)
10,CCOC(=O)N1C(=O)C2(CCCCC2)N(c2ccc(OC)cc2)C1=S,21.1% (inactive)
11,CCOC(=O)N1C(=O)N(c2ccc(C)cc2)C2(CCCCC2)C1=O,7.79% (inactive)
12,Cc1ccc(N2C(=O)C(=O)NC2=S)cc1,3.56% (inactive)
13,O=C1NC(=S)N(c2ccccc2)C12CCCCC2,52.9% (inactive)
14,CCCCN1C(=O)N(c2ccc(C)cc2)C2(CCCCC2)C1=O,-35.3% (inactive)
15,Cc1ccc(N2C(=S)NC(=O)C23CCC3)cc1,25% (inactive)
16,O=C1NC(=S)N(Cc2ccccc2)C12CCCCC2,5.77% (inactive)

# Tested on: NIH 3T3 fibroblast viability, Alamar Blue fluorescence, 48 h
# Test: as above
# Settings: not given
# Procedure, shortened: as §1
row,Structure (SMILES),AC50
1,CCOC(=O)N1C(=S)N(c2ccc(C)cc2)C2(CCCCC2)C1=NCc1ccccc1,> 52 µM (inactive)
2,CCCC(=O)N1C(=O)C2(CCCCC2)N(c2ccc(C)cc2)C1=S,18.8 µM
3,CCCCN1C(=O)C2(CCCCC2)N(c2ccc(C)cc2)C1=S,24.2 µM
4,CCOC(=O)N1C(=O)C2(CCCCC2)N(c2ccc(C(C)(C)C)cc2)C1=S,16.5 µM
5,Cc1ccc(N2C(=S)N(C(=O)OC(C)C)C(=O)C23CCCCC3)cc1,> 52 µM (inactive)
6,CCOC(=O)N1C(=O)C2(CCCCC2)N(c2ccc(C(F)(F)F)cc2)C1=S,12.5 µM
7,CCOC(=O)N1C(=O)C2(CCCCC2)N(c2ccc(Cl)cc2)C1=S,22.3 µM
8,Cc1ccc(N2CC(=O)NC2=S)cc1,20.7 µM
9,Cc1ccc(N2C(=S)N(C(=O)OCc3ccccc3)C(=O)C23CCCCC3)cc1,6.98 µM
10,CCOC(=O)N1C(=O)C2(CCCCC2)N(c2ccc(-c3ccccc3)cc2)C1=S,9.81 µM
11,CCOC(=O)N1C(=O)C2(CCCCC2)N(c2ccc(CC)cc2)C1=S,19.5 µM
12,CCCCN1C(=O)N(c2ccc(C)cc2)C2(CCCCC2)C1=S,20.9 µM
13,CCOC(=O)N1C(=O)C2(CCCCC2)N(c2cccc(C)c2)C1=S,24.2 µM
14,CCOC(=O)N1C(=O)C2(CCCCC2)N(c2ccc(C(C)C)cc2)C1=S,13.8 µM
